Bounds are passed on as bounds.

The term IC50 denotes the point on the concentration scale where inhibition reaches its midpoint. In general, inhibition refers to the share of the control response that was lost under treatment.

For one assay, the target named is T1, Xanthine dehydrogenase/oxidase (Bos taurus, UniProt P80457). Nature of the assay: Inhibition of bovine Xanthine oxidase assessed as reduction in uric acid level by spectrophotometry.
T1 sequence (P80457 whole entry): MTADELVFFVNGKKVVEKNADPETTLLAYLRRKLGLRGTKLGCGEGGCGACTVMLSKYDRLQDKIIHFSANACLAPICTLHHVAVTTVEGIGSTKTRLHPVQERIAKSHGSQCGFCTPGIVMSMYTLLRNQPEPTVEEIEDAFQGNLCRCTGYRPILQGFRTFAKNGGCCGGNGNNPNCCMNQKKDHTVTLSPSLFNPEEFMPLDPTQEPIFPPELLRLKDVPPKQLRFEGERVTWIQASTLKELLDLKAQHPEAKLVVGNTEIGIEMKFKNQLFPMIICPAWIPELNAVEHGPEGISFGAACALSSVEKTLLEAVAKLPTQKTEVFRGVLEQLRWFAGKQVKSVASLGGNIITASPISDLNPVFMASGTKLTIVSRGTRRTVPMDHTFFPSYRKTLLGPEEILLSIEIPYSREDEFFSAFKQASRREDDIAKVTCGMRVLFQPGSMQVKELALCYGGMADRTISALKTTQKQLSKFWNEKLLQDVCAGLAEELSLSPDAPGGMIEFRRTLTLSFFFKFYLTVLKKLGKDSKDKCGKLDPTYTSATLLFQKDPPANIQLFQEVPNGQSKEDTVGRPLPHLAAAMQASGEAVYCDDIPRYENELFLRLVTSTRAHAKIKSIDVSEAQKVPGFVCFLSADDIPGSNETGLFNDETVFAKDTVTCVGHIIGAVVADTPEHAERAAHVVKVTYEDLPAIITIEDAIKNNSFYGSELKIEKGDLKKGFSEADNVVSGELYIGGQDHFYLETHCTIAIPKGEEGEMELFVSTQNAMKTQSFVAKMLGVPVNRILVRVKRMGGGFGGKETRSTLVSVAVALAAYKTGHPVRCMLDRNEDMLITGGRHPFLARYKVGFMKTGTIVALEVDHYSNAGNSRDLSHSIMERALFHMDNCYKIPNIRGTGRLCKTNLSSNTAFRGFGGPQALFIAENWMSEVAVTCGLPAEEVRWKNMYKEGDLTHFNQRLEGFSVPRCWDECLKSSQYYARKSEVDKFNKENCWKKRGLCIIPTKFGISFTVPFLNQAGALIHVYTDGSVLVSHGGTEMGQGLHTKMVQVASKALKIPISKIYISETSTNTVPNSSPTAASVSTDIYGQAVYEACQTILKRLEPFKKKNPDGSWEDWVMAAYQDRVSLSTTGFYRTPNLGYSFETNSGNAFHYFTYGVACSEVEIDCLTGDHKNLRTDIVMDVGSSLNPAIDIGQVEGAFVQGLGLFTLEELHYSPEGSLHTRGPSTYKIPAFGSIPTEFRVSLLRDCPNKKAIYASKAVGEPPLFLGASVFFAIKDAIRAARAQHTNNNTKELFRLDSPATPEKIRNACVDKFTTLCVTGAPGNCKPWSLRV
Settings: not given
On to `Cc1ccccc1COc1cc(O)cc2oc3cc(O)c(O)cc3c(=O)c12`, for which the IC50 came to 7.08 µM.
The same measure, in the same setting: as for `Cc1cccc(COc2cc(O)cc3oc4cc(O)c(O)cc4c(=O)c23)c1`, the figure is 13.6 µM; as for `Cc1ccc(COc2cc(O)cc3oc4cc(O)c(O)cc4c(=O)c23)cc1`, 5.73 µM.
Still for that read-out and setting: as for `O=c1c2cc(O)c(O)cc2oc2cc(O)cc(OCc3ccccc3Cl)c12`, the figure is 6.41 µM.
Consider `O=c1c2cc(O)c(O)cc2oc2cc(O)cc(OCc3ccc(Cl)cc3)c12`, for which the IC50 was 4.7 µM.
With `O=c1c2cc(O)c(O)cc2oc2cc(O)cc(OCc3ccc(Br)cc3)c12`, the IC50 stood at 20.1 µM.
The same measure, in the same setting: as for `N#Cc1ccc(COc2cc(O)cc3oc4cc(O)c(O)cc4c(=O)c23)cc1`, the figure is 4.67 µM.

The next assay has as its target T1, Xanthine dehydrogenase/oxidase. Nature of the assay: Inhibition of bovine Xanthine oxidase assessed as reduction in uric acid level at 10 ug/ml by spectrophotometry. The conditions noted are these: cattle. The method, boiled down:
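Single-concentration screen at 10 μg/mL. XO activity was followed spectrophotometrically as uric acid formation at 293 nm and reported as percent inhibition. Below 60% inhibition at this concentration was recorded as not active.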
For `O=c1c2cc(O)c(O)cc2oc2cc(O)cc(OCc3ccccc3F)c12`, the inhibition at 10 µg/mL is less than 60%.
Same read-out and setting: to `O=c1c2cc(O)c(O)cc2oc2cc(O)cc(OCc3cccc(F)c3)c12` belongs less than 60%; to `O=c1c2cc(O)c(O)cc2oc2cc(O)cc(OCc3ccc(F)cc3)c12`, less than 60%; to `O=c1c2cc(O)c(O)cc2oc2cc(O)cc(OCc3cccc(Cl)c3)c12`, less than 60%.
Same read-out and setting: to `O=c1c2cc(O)c(O)cc2oc2cc(O)cc(OCc3ccccc3Br)c12` belongs less than 60%; to `O=c1c2cc(O)c(O)cc2oc2cc(O)cc(OCc3cccc(Br)c3)c12`, less than 60%; to `O=c1c2cc(O)c(O)cc2oc2cc(O)cc(OCc3ccccc3[N+](=O)[O-])c12`, less than 60%.
Regarding `O=c1c2cc(O)c(O)cc2oc2cc(O)cc(OCc3cccc([N+](=O)[O-])c3)c12`, the inhibition at 10 µg/mL was less than 60%.
On the same count and under the same terms, as for `O=c1c2cc(O)c(O)cc2oc2cc(O)cc(OCc3ccc([N+](=O)[O-])cc3)c12`, the figure is less than 60%; as for `N#Cc1ccccc1COc1cc(O)cc2oc3cc(O)c(O)cc3c(=O)c12`, less than 60%; as for `N#Cc1cccc(COc2cc(O)cc3oc4cc(O)c(O)cc4c(=O)c23)c1`, less than 60%.
Still for that read-out and setting: as for `O=c1c2cc(O)c(O)cc2oc2cc(O)cc(OCc3ccc(Cl)cc3Cl)c12`, the figure is less than 60%; as for `O=c1c2cc(O)c(O)cc2oc2cc(O)cc(OCc3c(Cl)cccc3Cl)c12`, less than 60%.

(Values after ChEMBL document CHEMBL1795214, “Discovery of novel xanthone derivatives as xanthine oxidase inhibitors” (Bioorg Med Chem Lett, 2011).)
